MrgX1 antagonist = human MrgX1 receptor antagonism, primary screen; MRGX1-HEK293 calcium flux, Fluo-4, BAM8-22 antagonism; active compounds read low; AID 588676; Q96LB2; 310,000 tested, 1.3% active; B-score at 10 µM;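 active = calcium-response B-score plate-corrected more than 3 library SD below zero, starting fluorescence within 5 deviations, no agonist response on first addition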;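 also: peak minus trough fluorescence over baseline after final BAM8-22 challenge near maximal dose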
Target sequence (Q96LB2 whole entry, looked up): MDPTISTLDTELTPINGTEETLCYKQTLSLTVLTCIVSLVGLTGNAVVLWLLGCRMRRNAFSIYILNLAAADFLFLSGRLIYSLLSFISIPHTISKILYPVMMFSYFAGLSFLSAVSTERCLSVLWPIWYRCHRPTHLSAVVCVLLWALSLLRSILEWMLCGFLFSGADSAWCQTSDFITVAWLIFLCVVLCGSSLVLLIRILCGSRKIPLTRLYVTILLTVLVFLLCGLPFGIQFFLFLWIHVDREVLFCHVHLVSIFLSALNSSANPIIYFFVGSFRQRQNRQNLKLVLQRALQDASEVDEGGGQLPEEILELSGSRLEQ
MrgX1 agonist = agonists of human MrgX1 receptor | Q96LB2 | MrgX1-HEK293 cells, Fluo-4 calcium fluorescence, agonist mode; active compounds read high | B-score at 10 µM | 310,000 tested, 0.44% active;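 active = calcium response B-score plate-corrected fluorescence ratio at least 3 library SD, with starting fluorescence B-score inside 5 SD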
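Material: MrgX1-expressing HEK293 cells; input: 15,000 cells per well; doses: test compound given as first of three sequential additions; schedule: overnight plating before 1 h dye loading; technique: Fluo-4 NW calcium-flux fluorescence, kinetic read; evaluation: baseline-normalised fluorescence change ratio, B-scored; control set: plate-wise positive and negative controls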
RGS4 block = human RGS4 inhibition. AID 463165. 310,000 tested, 0.45% active. HEK293 M3R/RGS4 inducible, Fluo-4 calcium flux; active compounds read high; triggered by carbachol at its EC20. B-score at 10 µM;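 active = B-score, a plate-corrected calcium signal, over three deviations above library mean, with baseline fluorescence within five deviations of library mean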;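 also: RGS4 expression induced by doxycycline in cells with stable M3 receptor; B-score is computed from the integrated fluorescence ratio over baseline after carbachol; higher B-score means a larger calcium signal and so more RGS4 inhibition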
Target sequence (P49798 whole entry, looked up): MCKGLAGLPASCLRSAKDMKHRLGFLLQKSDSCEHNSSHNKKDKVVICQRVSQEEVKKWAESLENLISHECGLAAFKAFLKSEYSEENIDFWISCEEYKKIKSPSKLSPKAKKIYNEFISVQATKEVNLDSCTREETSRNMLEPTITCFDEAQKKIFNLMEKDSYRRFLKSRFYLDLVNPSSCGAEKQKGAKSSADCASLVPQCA
RGS4 act = potentiators or activators of RGS4; 310,000 tested, 0.92% active; B-score at 10 µM; HEK293 M3R/inducible RGS4, carbachol calcium flux Fluo4; active compounds read low;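 active = B-score of the integrated calcium signal more than 4 SD below the library mean, with starting fluorescence not abnormally high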;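 also: negative B-score means reduced calcium response which marks RGS4 activation or potentiation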
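Also added: carbachol at ECmax as muscarinic agonist stimulus; Assay system: HEK293 cells with stable M3R and inducible RGS4; Timing: overnight RGS4 induction, 30 min dye load 37 °C, 20 min compound RT; Measured by: Fluo4-AM (2 µM) calcium-flux fluorescence, kinetic read.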
MrgX1 PAM = human MrgX1 positive allosteric modulation, primary screen. AID 588675. MrgX1-HEK293, Fluo-4 calcium flux, FDSS; active compounds read high. 310,000 tested, 0.63% active. B-score at 10 µM;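 active = plate-corrected calcium response at least 3 library SD above typical, normal starting fluorescence, not activating the receptor alone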;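 also: compound read alongside a low EC10 to EC30 dose of BAM8-22 agonist; peak minus trough fluorescence over baseline measured at the second addition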
Kir21 block = Kir2.1 (mouse) channel inhibition | HEK293-Kir2.1, FluxOR thallium flux fluorescence; active compounds read low | B-score at 10 µM | 310,000 tested, 0.85% active | AID 1672;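 active = fluorescence ratio B-score at or below minus 3 SD of library scores, with starting-brightness B-score within 2 SD, cut at about -4.2 in these data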;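 also: channel flux triggered by added potassium and thallium sulfate stimulus; B-score of peak minus minimum fluorescence over baseline after thallium stimulus; more negative B-score means stronger Kir2.1 block with less thallium influx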
Large screens that a line does not name were inactive. Only some compounds are listed: those with a hit (about 4.1% of all), similar ones and a draw of the others.

COc1ccccc1NC(=O)Nc1ccc(C)cn1	none
CCc1cc(-c2n[nH]c(=S)n2C(C)c2ccccc2)cs1 (centres undefined)	Kir21 block -7.77
CCN(CCn1cccn1)C(=O)CC1C(=O)NCCN1Cc1ccc(F)cc1 (centres undefined)	MrgX1 agonist 29
Cc1ccc(S(=O)(=O)NCCc2nnc3ccc(NCCCOC(C)C)nn23)cc1	none
N#Cc1ccc(/C=C/C(=O)c2ccc3c(c2)OCO3)cc1	none
O=C(N/N=C/c1cn(Cc2ccccc2)c2ccccc12)c1cc(O)cc(O)c1	none
CCCn1c(SCCN2CCOCC2)nc2c1c(=O)n(C)c(=O)n2C	none
C=CCN(CC=C)C(=O)c1cc(Cl)ccc1[N+](=O)[O-]	none
CCN1C(=O)C(NC(C)=O)c2cc(OC)ccc21 (centres undefined)	none
COC(=O)C1=C(O)/C(=C\c2sccc2C)N=C1C	none
CCOC(CNC(=O)c1cccn2c(=O)c3c(C)c(C)sc3nc12)OCC	none
CC1CCCN(C(=O)COc2ccc(-c3ccccc3)cc2)C1 (centres undefined)	none
COC(=O)C1CCCCN1C(=O)c1ccc2oc(C(C)C)nc2c1 (centres undefined)	none
O=C(/C=C/c1ccccc1)c1ccc2c(c1)OCCCCO2	MrgX1 PAM 16
C[C@@H](CN1C2=NC[C@H](C)N2C[C@H]1Cc1ccc(O)cc1)NC(=O)CCC1CCCCC1	none
O=C1c2ccccc2-c2cccc(NS(=O)(=O)c3ccc(C(F)(F)F)cc3)c21	RGS4 act -7
O=C(Nc1ccc(Cl)c([N+](=O)[O-])c1)C(Sc1ccccc1)c1ccccc1 (centres undefined)	RGS4 act -8.6
Nc1c(C(=O)C2CC2)sc2nc(-c3ccccc3)cc(C(F)(F)F)c12	RGS4 act -9.35
Cc1ccc(OCc2nc(-c3ccc(Cl)cc3)n[nH]2)cc1	none
COc1ccc(Cl)cc1NS(=O)(=O)c1ccc(OC)c(OC)c1	Kir21 block -8.16
COc1ccc(S(=O)(=O)N2CCC3(CC2)OCCN3S(=O)(=O)c2ccccc2)cc1OC	none
O=C(CCS(=O)(=O)c1ccccc1)Nc1ccc(-c2nc3ccccc3s2)cc1	none
Cc1c(Cl)cccc1NC(=S)N1CCCN(Cc2ccc(F)cc2)C1	Kir21 block -6.2
CCOc1ccc(-c2nc(CSc3nnc(N)s3)cs2)cc1OC	none
COc1ccc(CN(C(=O)CSc2nnc(-c3ccccc3F)o2)c2ccc(F)cc2)cc1	RGS4 act -7.8
FC(F)(F)c1cc(CCN2C(=S)NC[C@@H]2CC2CCCCC2)cc(C(F)(F)F)c1	RGS4 act -9.8
CCCCCCCn1c2c(c(=N)c3c1CCC3)CCCC2	Kir21 block -6.5 (no result: MrgX1 antagonist, MrgX1 agonist, MrgX1 PAM)
COc1ccc(NC(=O)CC2Nc3cccc4cccc(c34)NC2=O)cc1 (centres undefined)	none
CSc1nc2ccsc2c(=O)n1-c1ccccc1	none
O=C(NC1CCN(Cc2ccccc2)CC1)c1ccc(Cl)cc1Cl	Kir21 block -6.5
COc1ccc(CNCC(O)COc2ccc(C(C)(C)c3ccccc3)cc2)cc1 (centres undefined)	Kir21 block -5.7
COCCn1c(CN2CCN(c3ccccc3)CC2)nc2c1c(=O)n(C)c(=O)n2C	none
O=C(Nc1cc([N+](=O)[O-])ccc1Cl)C(Sc1ccccc1)c1ccccc1 (centres undefined)	none
Cc1ccccc1NC(=S)N1CCCN(Cc2ccc(F)cc2)C1	Kir21 block -4.5
Nc1ccc(-c2cc3ccccc3oc2=O)cc1	none
OC(COc1ccc(Cl)cc1Cl)CN1CCc2ccccc2C1 (centres undefined)	Kir21 block -15
COc1cc(N2CCCC2)ccc1C=O	none
Cc1onc(CO)c1C(=O)Nc1nccs1	none
CCOCCc1nnc(NC(=O)CS(=O)(=O)c2ccc(C)cc2)s1	none
C/C(=N\NC(=O)c1ccc(Cn2cc([N+](=O)[O-])cn2)o1)c1cccc(NC(=O)C(C)C)c1	MrgX1 antagonist -5.62
Cc1c(C(=O)Nc2ccc(Cl)cc2)c2ccccn2c1C(=O)c1ccc(F)cc1	RGS4 act -9.1
COc1cc(-c2noc(C)c2-c2ccc3[nH]ccc3c2)cc(OC)c1OC	RGS4 act -7.19
Cc1ccc(C(=O)C2=C(O)C(=O)N(Cc3cccnc3)C2c2cccc([N+](=O)[O-])c2)o1 (centres undefined)	none
CCOc1ccccc1NC(=O)C(Sc1ccccc1)c1ccccc1 (centres undefined)	MrgX1 antagonist -5, RGS4 act -7.3
O=C(CNS(=O)(=O)c1c(Cl)cccc1Cl)N1CCCCCC1	Kir21 block -4.6
COc1ccc(/C=N/NC(=O)COc2ccc3ccccc3c2)c(C(=O)O)c1OC	MrgX1 antagonist -5.4
Cc1ccc(S(=O)(=O)c2cc3ccccc3oc2=O)cc1	none
CCCCN=C1CC(C)(C)CC(=O)/C1=C(/O)CCCN1C(=O)c2ccccc2C1=O	none
Fc1ccc(C(CCCn2nnc(-c3cccnc3)n2)c2ccc(F)cc2)cc1	RGS4 act -8.7
Cc1ccc(S(=O)(=O)Oc2ccccc2/C=N/O)cc1	Kir21 block -6.9
CCCCCCN1C=CC=C/C1=C/C=C(C#N)C#N	MrgX1 antagonist -8.1
CN(CC(=O)Nc1ccccc1)CC(=O)Nc1ccccc1Cl	none
CC1Cc2nc(SCC(=O)NC3CCCCC3)n(C)c(=O)c2S1 (centres undefined)	none
Cc1ccc(CNS(=O)(=O)c2cc3c4c(c2)C(C)C(=O)N4CCC3)cc1 (centres undefined)	none
CC(=O)N1CCN(c2ccc(NC(=O)c3ccc([N+](=O)[O-])cc3Cl)cc2)CC1	none
O=C(O)c1ccc(N=Nc2c(O)[nH]c3cc(Cl)ccc23)cc1	MrgX1 antagonist -6
N#C/C(=C(/O)CCl)c1nc(-c2ccccc2)cs1	MrgX1 antagonist -6.1
COc1cc(Cl)c(C)cc1NC(=O)COc1cc(C)nc(C(C)C)n1	none
CSc1nc2sc3c(c2c(=O)n1C1CCCCC1)CCN(C)C3	none

Compound activity: PubChem BioAssay, Johns Hopkins Ion Channel Center
